A selection: hits, their analogues and other compounds. The true share with any hit is near 2%.
STAT1 blocker: reduces IFN-gamma driven STAT1 reporter signal; NIH 3T3 STAT1-luciferase reporter, luminescence; inhibition, % at 5.5 µM; 200,000 tested, 0.35% active; AID 920;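 active = inhibition above a set limit, the mean inhibition across all tested compounds plus 3 SD, cut at about 34% in these data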;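 also: 0% = IFN-gamma with DMSO and 100% = IFN-gamma with 300 µM nifuroxazide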
STAT3 act: activators of IL-6 induced STAT3 signaling. U3A cells, IL-6 STAT3-luciferase reporter, luminescence; 100% = signal with IL-6 EC80 alone. activation (% of control), % at 5.6 µM. 190,000 tested, 0.91% active;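 active = activation above the screen-wide mean of compound activation plus 3 SD, cut at about 130% in these data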;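 also: 0% = background luminescence of wells with medium and substrate only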
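Test system: Human STAT1-deficient U3A cells with stable STAT3-luciferase reporter | Also added: Interleukin-6, 33 ng/mL | Timing: Compound pre-incubation 1 h before IL-6, then 6 h stimulation at 37 °C | Technique: Luciferase reporter luminescence | Read-out: Percent of IL-6-only median luminescence | Benchmarks: IL-6-only wells as 100% reference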
STAT3 blocker: inhibitors of IL-6 induced STAT3 signaling; U3A cells, IL-6 STAT3-luciferase reporter, luminescence; host cell line lacks STAT1; inhibition, % at 5.5 µM; 190,000 tested, 0.89% active; AID 862;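 active = inhibition above the mean inhibition across all screened compounds plus 3 SD, cut at about 44% in these data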;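 also: 0% = DMSO only wells and 100% = 100 µM nifuroxazide control wells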
HSP90 inh: inhibitors of HSP90 luciferase refolding in rabbit reticulocyte lysate; luciferase refolding luminescence, 3 h; inhibition, % at 5.6 µM; 290,000 tested, 0.91% active;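 active = inhibition above the screen-wide mean plus 3 SD, computed separately per campaign, cut at about 16% in these data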;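 also: 0% = DMSO wells and 100% = 60 µM geldanamycin wells; inhibitors lower the luminescence because luciferase stays unfolded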
HSP90 confirm: confirmation of HSP90 inhibitors; AID 1846; shares compounds with HSP90 inh; 2,300 tested, 64% active; rabbit reticulocyte lysate, luciferase refolding luminescence, 3 h; inhibition, % at 5.9 µM; in the data active = inhibition above about 18%;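 also: 0% = vehicle wells and 100% = reference inhibitor wells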
luciferase ctr: blocks native firefly luciferase in HSP90 counter-screen; shares compounds with HSP90 inh; purified native firefly luciferase, luminescence; inhibition, % at 5.9 µM; 2,300 tested, 48% active;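 active = inhibition above the mean inhibition of all tested sample wells plus 3 SD, cut at about 10% in these data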;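 also: 0% = DMSO with luciferase and 100% = wells lacking luciferase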
Target sequence (P08659 whole entry, looked up): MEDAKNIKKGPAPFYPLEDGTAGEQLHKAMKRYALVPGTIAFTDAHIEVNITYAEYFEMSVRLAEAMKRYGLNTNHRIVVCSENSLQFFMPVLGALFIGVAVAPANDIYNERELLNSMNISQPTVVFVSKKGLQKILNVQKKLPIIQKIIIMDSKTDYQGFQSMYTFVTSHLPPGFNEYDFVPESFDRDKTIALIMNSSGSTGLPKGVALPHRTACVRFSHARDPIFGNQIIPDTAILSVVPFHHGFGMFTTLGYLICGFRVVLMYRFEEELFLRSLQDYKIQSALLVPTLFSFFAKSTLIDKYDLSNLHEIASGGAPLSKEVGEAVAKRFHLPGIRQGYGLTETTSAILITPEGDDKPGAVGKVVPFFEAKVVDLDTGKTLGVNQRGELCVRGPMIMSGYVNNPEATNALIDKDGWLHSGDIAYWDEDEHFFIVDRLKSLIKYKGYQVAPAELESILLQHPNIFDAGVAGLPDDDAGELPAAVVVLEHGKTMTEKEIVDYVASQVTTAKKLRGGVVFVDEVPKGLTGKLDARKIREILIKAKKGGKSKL
An asterisk follows results filed as active; . = not tested or not shown.

SMILES | STAT1 blocker | STAT3 act | STAT3 blocker | HSP90 inh | HSP90 confirm | luciferase ctr
COc1ccc(-c2cc(C(=O)O)c(C)o2)cc1OC | -56.2 | 69.7 | 40.4 | 76.4* | 89.8* | 64.6*
CC(C)S(=O)(=O)C1=NSC2=NC(=O)/C(=C\c3ccc(-c4cccc(C(=O)O)c4)o3)C(=N)N21 | -4.3 | 102.7 | 0.5 | 26.6* | -0.9 | -10.5
Cc1nn(C)cc1C(=O)Nc1ccc2c(c1)OCCO2 | . | . | . | 18.6* | 20.8* | 9.0
Cc1oc(-c2ccc3c(c2)OCCO3)cc1C(=O)NCC(=O)O | -16.8 | 99.4 | 6.5 | 90.0* | 94.5* | 79.3*
O=C(O)CCCCCCCCc1cn(CCc2c[nH]c3ccccc23)nn1 | . | . | . | -4.8 | . | .
COc1ccc(NC(=S)Nc2ccccn2)cc1 | . | . | . | 26.1* | -8.5 | -17.7
CC(=O)Nc1cc2nn(-c3ccccc3)nc2cc1C | . | . | . | 20.9* | 32.3* | 21.1*
O=C(Nc1ccc(C(=O)NCCCN2CCN(c3ccc(F)cc3)CC2)cc1)C1=CSCCO1 | . | . | . | 29.6* | -2.6 | -6.3
CCc1ccccc1Nc1ccc(C(=O)O)cc1N | -15.1 | 107.5 | -2.3 | 2.1 | . | .
COc1ccc(-c2nnc(-c3cc4ccccc4oc3=O)o2)cc1 | -0.7 | 93.8 | 10.3 | -3.1 | . | .
O=C(Cc1ccccc1)NCC(=O)OCc1ccc([N+](=O)[O-])cc1 | -0.3 | 96.1 | 4.8 | 2.4 | . | .
COc1ccc(CCC(=O)NCc2cn3ccccc3n2)cc1 | . | . | . | -0.3 | . | .
Cc1ccc(NC(=S)/C(=C(\[O-])c2ccc(C)c([N+](=O)[O-])c2)[n+]2ccccc2)cc1C | -8.4 | 109.7 | -9.2 | 30.9* | 16.9* | -15.8
OC(CNCc1ccccc1)Cn1ccc2ccccc21 (configuration not stated) | 2.9 | 94.9 | 6.0 | 0.0 | . | .
O=C(NC1CCOCC1)C1CCC(=O)N(Cc2ccc(Cl)cc2)C1 (configuration not stated) | . | . | . | -1.3 | . | .
COc1cc(C(=O)NNC(=S)NC(=O)c2ccc(F)cc2)cc(OC)c1OC | . | . | . | -0.2 | . | .
COc1cccc(C2Nc3ccccc3NC3=C2C(=O)CC(C)(C)C3)c1 (configuration not stated) | . | . | . | 22.7* | -1.2 | -4.4
Cc1cc2nc(-c3cccnc3SCC(=O)NC(C)C)[nH]c2cc1C | -31.4 | 109.7 | -10.8 | 33.8* | -3.2 | -23.3
CCCCCN=Cc1c(C)[nH]n(-c2nc3ccccc3s2)c1=O | -31.4 | 74.7 | 32.6 | 26.0* | 12.3 | 1.5
Cc1ccc2nc(SCC3CCCCO3)[nH]c2c1 (configuration not stated) | . | . | . | 29.8* | 64.0* | 60.9*
O=C(N/N=C/c1cccc([N+](=O)[O-])c1)C(=O)N1CCCCCC1 | . | . | . | 1.3 | . | .
CC(=O)c1ccc(S(=O)(=O)N2CCN(C(=O)CSc3ccc(F)cc3)CC2)cc1 | . | . | . | 24.2* | -6.8 | -9.9
[O-]/[N+](=C/c1ccco1)c1ccccc1 | . | . | . | 13.6 | . | .
COc1ccc(C(CC(=O)O)NC(C)=O)cc1OC (configuration not stated) | -1.6 | 98.2 | 2.9 | 18.0* | 4.4 | -7.5
CS(=O)(=O)N(CC(N)=O)c1ccc(F)c(Cl)c1 | -4.5 | 100.7 | 2.0 | 1.2 | . | .
SMILES | STAT1 blocker | STAT3 act | STAT3 blocker | HSP90 inh | HSP90 confirm | luciferase ctr
CCC(=O)Nc1ccc(NC(=O)c2cccc3c(Br)cccc23)cc1 | . | . | . | 1.8 | . | .
Cc1[nH]n(-c2ccc(Cl)cc2)c(=O)c1C(=O)c1ccccc1 | -21.0 | 102.0 | 0.1 | 3.7 | . | .
Cc1ccc(NC(=O)c2ccc3c(c2)OCCO3)cc1C | . | . | . | 42.4* | 68.0* | 60.9*
O=C(c1cc(-c2ccc3c(c2)OCO3)on1)N1CCCCC1 | . | . | . | 35.7* | 58.4* | 55.2*
C[C@H](NC(=O)N1CCn2c1nc1ccccc12)C(=O)NCC1CCCO1 (some centres not stated) | . | . | . | 0.0 | . | .
NC(=S)N/N=C/c1ccc(C23CC4CC(CC(C4)C2)C3)cc1 | . | . | . | 23.6* | 8.2 | -31.8
Cc1cc(C)nc(Nc2nc(-c3ccccc3)cs2)n1 | . | . | . | 27.7* | 51.2* | 36.9*
CSc1ccc(C(=O)N2CCC(n3nccc3NC(=O)C3CC3)CC2)cc1 | . | . | . | -3.9 | . | .
Cc1cc(C(=O)Nc2ccc3c(c2)OCO3)cs1 | -50.2 | 110.8 | -9.1 | 20.0* | 12.3 | -14.2
O=c1cc2c(n[nH]1)-c1ccccc1CC2 | . | . | . | 0.0 | . | .
CCC(C)Nc1nc(-c2cccc(OC)c2O)nc2ccccc12 (configuration not stated) | -1.5 | 112.7 | -7.1 | -1.8 | . | .
O=C(CCCOc1ccc(Cl)cc1)N1CCCCC1 | -10.5 | 99.1 | 2.3 | -0.1 | . | .
O=C(N/N=C/c1cccnc1)NC12CC3CC(CC(C3)C1)C2 | . | . | . | 31.8* | 6.3 | 0.8
CC(=O)N1CCSc2ccc(S(=O)(=O)NCCc3ccc(Cl)cc3)cc21 | . | . | . | -3.7 | . | .
Cc1nc(N)sc1-c1csc(NCc2ccccc2)n1 | -4.4 | 98.1 | 5.9 | 56.4* | 6.3 | -5.1
CCN1CCN(c2ncnc3c2cnn3-c2ccccc2)CC1 | -18.8 | 95.5 | 14.0 | -3.8 | . | .
COc1ccc(C(=O)/C=C/Nc2cc(C)ccn2)cc1 | . | . | . | 31.0* | 68.5* | 54.8*
CC(Sc1nnc(-c2ccccc2)c(-c2ccccc2)n1)C(=O)N1CCc2ccccc21 (configuration not stated) | -1.8 | 127.8 | -32.7 | 0.6 | . | .
CCCCn1c(NC(=O)c2ccccc2Cl)c(C#N)c2nc3ccccc3nc21 | 10.2 | 92.8 | 12.8 | 58.7* | 45.7* | 2.2
Cc1cc(C)c2c(N)c(C(=O)Nc3ncc(C)s3)sc2n1 | 87.2* | 11.1 | 107.6* | 70.2* | 91.6* | 87.5*
O=C(Nc1ccc2c(c1)OCCO2)c1ccc(Cl)cc1 | . | . | . | 18.9* | 24.9* | 15.3*
CC(=O)c1sc(NC(=O)C=C(C)C)nc1C | -5.8 | 96.4 | 7.0 | -2.0 | . | .
O=C(Nc1nc(-c2ccc(-c3ccccc3)cc2)cs1)c1cc([N+](=O)[O-])ccc1N1CCOCC1 | -9.7 | 103.2 | 2.2 | 0.6 | . | .
CCOC(=O)C1CCN(C(=O)CCc2c(C)nc3cc(-c4ccccc4)nn3c2C)CC1 | -6.1 | 86.4 | 24.4 | -1.1 | . | .
COc1ccc(C)cc1NC(=O)c1ccccc1N(C)S(=O)(=O)c1ccccc1 | . | . | . | -4.9 | . | .
SMILES | STAT1 blocker | STAT3 act | STAT3 blocker | HSP90 inh | HSP90 confirm | luciferase ctr
C#CCOCCOCCOCCNc1nc(N2CCN(C(=O)[C@H](CCCCN)n3cc([C@@H](N)C(C)CC)nn3)CC2)nc(N2CCN(C(=O)[C@H](Cc3cc4ccccc4[nH]3)n3cc([C@@H](N)CC(C)C)nn3)CC2)n1 (some centres not stated) | 6.4 | . | . | 20.7* | 2.2 | -7.6
O=C(O)c1ccc(Nc2nc3c(s2)CCCC3)cc1 | 68.8* | 32.4 | 80.1* | 66.6* | 91.3* | 80.5*
O=C(Cn1cnc2sc3c(c2c1=O)CCCC3)NCC(=O)Nc1ccc(F)cc1F | . | . | . | 3.4 | . | .
COP(=O)(c1ccc(N(C)C)cc1)C(O)c1ccccc1 (configuration not stated) | . | . | . | -2.3 | . | .
CCC(C)(C)NC(=O)CN(Cc1ccccc1)C(=O)CCC(=O)Nc1nccs1 | . | . | . | -1.5 | . | .
Cn1cncc1C(=O)c1ccccc1 | . | . | . | -0.8 | . | .
COc1ccc(-c2nn3c(-c4ccccc4)nnc3s2)cc1 | -7.7 | 104.5 | 3.7 | -2.7 | . | .
COc1cc(CC(=O)Nc2sc3c(c2C(N)=O)CCCC3)cc(OC)c1OC | . | . | . | -2.1 | . | .
O=C(Nc1cccc(S(=O)(=O)N2CCOCC2)c1)C1=NN(c2ccccc2)C(=O)CC1 | . | . | . | 4.3 | . | .
CC(C)[C@@H](C(=O)N1CCN(C(=O)OC(C)(C)C)CC1)n1cc(CCO)nn1 | 2.9 | . | . | 11.6 | . | .
